Data set [1] is described as follows: folding enthalpy; higher = less favourable; fluorescence melt of hairpins on a sequencing array, two-state fit. The conditions noted are these: sodium 0.088 M. In outline: (§1)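 Bootstrapped two-state fits yielded melting temperature and folding enthalpy for library hairpins. Cy3 fluorescence, with annealed Cy3 and quencher oligos, was imaged on a sequenced MiSeq flow cell in 50 mM Na-HEPES pH 8.0, 25 mM NaCl in 2.5 °C steps up to 60 °C, and normalised to pre-quench Cy3 and to control constructs. Four replicates were combined by inverse variance, and fitted temperatures were raised by 9.35 °C to match UV melts.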

Data set [2] can be described thus: melting temperature; fluorescence melt of hairpins on a sequencing array, two-state fit, raised by 9.35 °C to match UV melts. The conditions noted are these: sodium 0.088 M. An outline of the steps: as §1

Consider GCTGTCGCGAAAGCGAGC (((..(((....)))))), for which the folding enthalpy in data set [1] is -36.6 kJ/mol. For the same sequence, the Tm in data set [2] was found to be 41.8 °C.

For the sequence GCTGTCGGAAACAACAGC (((((.(....).))))), the folding enthalpy in data set [1] was -113 kJ/mol. In addition, in data set [2], the Tm came out at 46 °C.

As to GCTGTGCCGAAAGGCAGC (((..(((....)))))), the folding enthalpy in data set [1] is -43.1 kJ/mol. Besides, the Tm in data set [2] is 48.7 °C.

As for GCTGTGCGAAAGCAAAGC (((.(((....))).))), the folding enthalpy in data set [1] is -177 kJ/mol. The Tm in data set [2] is 55.7 °C.

As to GCTGTGCGAAAGCAATGC ((..(((....)))..)), the folding enthalpy in data set [1] was -79.9 kJ/mol. Further, in data set [2], the Tm is 42.8 °C.

On to GCTGTGCGAAAGCACCGC ((.((((....)))).)), for which the folding enthalpy in data set [1] is -75 kJ/mol. Besides, the Tm in data set [2] amounted to 58.7 °C.

In the case of GCTGTGCGAAAGCATGGC ((..(((....)))..)), the folding enthalpy in data set [1] is -93.9 kJ/mol. Further, the Tm in data set [2] was determined as 59.5 °C.

For the sequence GCTGTGCGAAAGCGAAGC (((..((....))..))), the folding enthalpy in data set [1] was -75 kJ/mol. The Tm in data set [2] worked out at 52.6 °C.

For GCTGTGCGAAAGCGGAGC (((..((....))..))), the folding enthalpy in data set [1] was -92 kJ/mol. Further, in data set [2], the Tm is 54.9 °C.

In the case of GCTGTGCGAAAGCTAAGC (((..((....))..))), in data set [1], the folding enthalpy was -89.6 kJ/mol. Moreover, the Tm in data set [2] was 53.1 °C.

Turning to GCTGTGGAAACACAGC ((((((....)))))), the folding enthalpy in data set [1] is -156 kJ/mol. In addition, the Tm in data set [2] worked out at 68.7 °C.

Take GCTGTGGGAAACCATAGC (((.(((....))).))): the folding enthalpy in data set [1] was -93.3 kJ/mol. Also, the Tm in data set [2] amounted to 50 °C.

GCTGTGGGAAACCGCAGC ((((.((....)).)))): the folding enthalpy in data set [1] is -187 kJ/mol. Further, in data set [2], the Tm came to 60.7 °C.

Take GCTGTGGGAAACCGTAGC (((..((....))..))): in data set [1], the folding enthalpy was -77.3 kJ/mol. In data set [2], the Tm is 34.4 °C.

For GCTGTGGGAAACTGCAGC ((((..(....)..)))), the folding enthalpy in data set [1] was -84.9 kJ/mol. The Tm in data set [2] is 48.1 °C.

Turning to GCTGTTCGAAAGAATAGC (((.(((....))).))), in data set [1], the folding enthalpy is -188 kJ/mol. Moreover, the Tm in data set [2] was 53.2 °C.

As for GCTGTTGGAAACAATGGC ((..(((....)))..)), in data set [1], the folding enthalpy was -115 kJ/mol. For the same sequence, the Tm in data set [2] came to 39.9 °C.

On to GCTTAACGAAAGTTGAGC (((.(((....))).))), for which the folding enthalpy in data set [1] was -163 kJ/mol. For the same sequence, the Tm in data set [2] amounted to 52.4 °C.

As for GCTTAACGAAAGTTTAGC (((.(((....))).))), the folding enthalpy in data set [1] is -128 kJ/mol. Also, in data set [2], the Tm was 46.4 °C.

In the case of GCTTAAGGAAACTTGAGC (((.(((....))).))), the folding enthalpy in data set [1] was -132 kJ/mol. The Tm in data set [2] is 38.9 °C.

As to GCTTACCGAAAGGTCAGC (((.(((....))).))), the folding enthalpy in data set [1] was -116 kJ/mol. In addition, the Tm in data set [2] came to 50.3 °C.

Turning to GCTTACCGAAAGGTGAGC (((.(((....))).))), the folding enthalpy in data set [1] is -169 kJ/mol. The Tm in data set [2] amounted to 58.6 °C.

As to GCTTACGAAAGTACCAGC ((((((....)))..))), the folding enthalpy in data set [1] was -55.3 kJ/mol. Also, the Tm in data set [2] was determined as 27.9 °C.

With GCTTACGAAAGTATAGC ((((((....))).))), in data set [1], the folding enthalpy was -98 kJ/mol. The Tm in data set [2] stood at 44.6 °C.

Turning to GCTTACGAAAGTATGAGC ((((((....)))..))), the folding enthalpy in data set [1] was -85.7 kJ/mol. Further, the Tm in data set [2] came to 34.7 °C.

On to GCTTACGGAAACGCAAGC ((((.((....)).)))), for which the folding enthalpy in data set [1] is -185 kJ/mol. In data set [2], the Tm is 46 °C.

GCTTAGCGAAAGCAACGC ((.(.((....)).).)): the folding enthalpy in data set [1] is -30.8 kJ/mol. Further, the Tm in data set [2] is 30.5 °C.

As for GCTTAGCGAAAGCCACGC ((.(.((....)).).)), in data set [1], the folding enthalpy was -35.8 kJ/mol. Besides, the Tm in data set [2] came out at 22.5 °C.

Consider GCTTAGCGAAAGCCATGC ((.(.((....)).).)), for which the folding enthalpy in data set [1] is -46.9 kJ/mol. The Tm in data set [2] came out at 29.6 °C.

Regarding GCTTAGCGAAAGCCTAGC (((..((....))..))), in data set [1], the folding enthalpy is -65.4 kJ/mol. For the same sequence, the Tm in data set [2] was 37.8 °C.

As to GCTTAGCGAAAGCGACGC ((.(.((....)).).)), in data set [1], the folding enthalpy was -76.1 kJ/mol. Besides, in data set [2], the Tm turned out to be 53.2 °C.

In the case of GCTTAGCGAAAGCTCGGC ((..(((....)))..)), the folding enthalpy in data set [1] was -73.9 kJ/mol. In addition, in data set [2], the Tm was 36.7 °C.

In the case of GCTTAGGGAAACCTAGGC ((.((((....)))).)), in data set [1], the folding enthalpy is -143 kJ/mol. Moreover, the Tm in data set [2] was 44.4 °C.

GCTTAGGGAAACTTAAGC (((((.(....).))))): in data set [1], the folding enthalpy was -126 kJ/mol. In data set [2], the Tm was 37.9 °C.

For the sequence GCTTATGCGAAAGCAAGC (((..(((....)))))), the folding enthalpy in data set [1] is -69.7 kJ/mol. The Tm in data set [2] was 42.4 °C.

For the sequence GCTTCAACGAAAGTTAGC (((..(((....)))))), in data set [1], the folding enthalpy was -78.4 kJ/mol. In addition, the Tm in data set [2] turned out to be 30.9 °C.

The record behind these values is the array DNA melting data of Ke et al. (doi:10.1101/2024.01.08.574731).
